Source: paper PMC8157400 (Chemical Science, 2020)

How the values were obtained:
folate receptor-a (FR-α) = details: cited from earlier work
IGROV-1 cells [1] = experiment: ADCC assay; assay type: cell-based, human
IGROV-1 cells [2] = details: IGROV-1 cells (EGFR/FR-α double positive); cited from earlier work
IGROV-1 cells [3] = experiment: Antibody recruitment / binding on cells, flow cytometry; assay type: cell-based, human
IGROV-1 cells [4] = experiment: Mouse IgG recruitment and NK cell activation; assay type: cell-based, human; details: Fc-ARM2 10 nM, mouse IgG 100 nM; flow cytometry n = 4; ADCC 16 h n = 3; Fig. S11
[5] = test system: A549 lung cancer cells (FR-α−); experiment: ADCC assay; assay type: cell-based, human; details: Fc-ARM2 + anti-CD20, 16 h, E/T 1-8, n = 3, Fig. S7
[6] = test system: KHYG-1/CD16a-158V NK cells co-cultured with IGROV-1 cells; experiment: IFN-γ secretion from NK cells, ELISA; assay type: cell-based, human
IGROV-1 cells (FR-α+) = experiment: Antibody recruitment to cancer cells, fluorescence microscopy; assay type: cell-based, human; details: Fc-ARM2 100 nM
[7] = test system: KHYG-1/CD16a-158V cells co-cultured with IGROV-1 cells; experiment: CD107a mobilization assay, flow cytometry; assay type: cell-based, human; details: Fc-ARM2 10 nM + anti-CD20 100 nM, 6 h, E/T = 1
Method in brief: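 Human NK line KHYG-1 expressing CD16a-158V co-cultured 6 h with FR-α+ IGROV-1 ovarian adenocarcinoma cells (E/T 1) with the indicated reagents. Surface CD107a on NK cells read by flow cytometry. Mean ± SEM; two experimental repeats; one-way ANOVA with Tukey's multiple comparison test.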

Nc1nc(=O)c2nc(CNc3ccc(C(=O)N[C@@H](CCC(=O)O)C(=O)O)cc3)cnc2[nH]1 [FA, folic acid]
Affinity to FR-α (folate receptor-a (FR-α)): sub-nanomolar

CC(C)C[C@@H]1NC(=O)[C@H](Cc2c[nH]cn2)NC(=O)[C@H](Cc2c[nH]c3ccccc23)NC(=O)[C@H](C)NC(=O)[C@@H](NC(=O)[C@H](CC(=O)O)NC(=O)CCOCCOCCOCCOCCOCCOCCNC(=O)CC[C@H](NC(=O)c2ccc(NCc3cnc4nc(N)[nH]c(=O)c4n3)cc2)C(=O)O)CSSC[C@@H](C(=O)N[C@H](C(N)=O)[C@@H](C)O)NC(=O)[C@H](Cc2c[nH]c3ccccc23)NC(=O)[C@H](C(C)C)NC(=O)[C@H](CC(C)C)NC(=O)[C@H](CCC(=O)O)NC(=O)CNC1=O [Fc-ARM1]
ADCC (% cytotoxicity) after 4 h co-culture (IGROV-1 cells [1]; Fc-ARM + anti-CD20, 4 h, E/T 1-8, n = 3, Fig. 4A): did not show detectable cytotoxicity | Effect on ADCC activity of anti-EGFR mAb (IGROV-1 cells [2]): inhibited the ADCC activity | Change in MFI of fluorescein-labeled anti-EGFR mAb on cells (IGROV-1 cells [3]; 10 nM Fc-ARM1 added, Fig. S9A): about a six-fold increase in MFI

CC(C)C[C@@H]1NC(=O)[C@H](Cc2c[nH]cn2)NC(=O)[C@H](Cc2c[nH]c3ccccc23)NC(=O)[C@H](C)NC(=O)[C@@H]2CSSC[C@H](NC(=O)[C@H](Cc3c[nH]c4ccccc34)NC(=O)[C@H](C(C)C)NC(=O)[C@H](CC(C)C)NC(=O)[C@H](CCC(=O)O)NC(=O)CNC1=O)C(=O)N[C@@H]([C@@H](C)O)C(=O)N[C@H](C(N)=O)CSSC[C@H](NC(=O)CCOCCOCCOCCOCCOCCOCCNC(=O)CC[C@H](NC(=O)c1ccc(NCc3cnc4nc(N)[nH]c(=O)c4n3)cc1)C(=O)O)C(=O)N[C@@H](CC(=O)O)C(=O)N2 [Fc-ARM2]
Recruitment of mouse IgG and ADCC (IGROV-1 cells [4]): did not work with mouse IgG | ADCC (% cytotoxicity) with recruited anti-CD20 (IGROV-1 cells [1]; Fc-ARM 10 nM + anti-CD20 100 nM, 16 h, E/T 1-8, LDH assay, n = 3): showed clear target cell killing | ADCC with increasing concentration of anti-CD20 (IGROV-1 cells [1]; Fc-ARM 10 nM, E/T = 8, 16 h, n = 3, Fig. 4C): induced ADCC more effectively | ADCC (% cytotoxicity) with excess FA (IGROV-1 cells [1]; Fc-ARM2 10 nM + anti-CD20 100 nM + FA (1 μM), 16 h): eliminated by excess FA | ADCC with Fc fragment of anti-CD20 (IGROV-1 cells [1]; Fc-ARM2 + Fc fragment of anti-CD20 mAb, n = 3, Fig. 4D): induced cytotoxicity upon recruitment by Fc-ARM2 | ADCC (% cytotoxicity) after 6, 8 and 16 h co-culture (IGROV-1 cells [1]; Fc-ARM + anti-CD20, E/T = 4, Fig. 4B): showed higher cytotoxicity compared with Fc-ARM1 + anti-CD20 | ADCC against A549 cells [5]: ADCC was not induced | IFN-γ secretion from NK cells ([6]; Fc-ARM2 + anti-CD20, E/T = 8, ELISA of supernatant, Fig. 3B): secretion of interferon-γ (IFN-γ) | IFN-γ secretion from NK cells after 16 h ([6]; Fc-ARM + anti-CD20, E/T = 4, 16 h, Fig. S8): induced a higher amount of IFN-γ secretion | Amount of recruited IgG-FITC (MFI) (IGROV-1 cells [3]; 10 nM Fc-ARM, increasing IgG-FITC, n = 3, Fig. 2E): recruited a higher amount of IgG-FITC compared with Fc-ARM1 | Recruitment of Fc-fluorescein (Fc-fluo) to cells (IGROV-1 cells (FR-α+); Fc-fluo 500 nM): recruited the papain-digested Fc fragment of IgG1 | Recruitment of IgG-FITC to cells (IGROV-1 cells (FR-α+); IgG-FITC 500 nM, 30 min, 4 °C): successfully recruited FITC-labeled human IgG (IgG-FITC) to IGROV-1 cells | Recruitment of IgG-FITC to cells with excess FA (IGROV-1 cells (FR-α+); IgG-FITC 500 nM, FA 100 µM as competitor): diminished IgG-derived fluorescence | Surface mobilization of CD107a on NK cells [7]: surface mobilization of CD107a
